Paper PMC4935665 (Journal of bone and mineral research : the official journal …, 2016)

Tests used:
[1] = tested on: rats; conditions: daily injection 20 nmol/kg sc; cited from earlier work
[2] = in vivo; conditions: rat, iv, 24.3 nmol/kg
[3] = tested on: cynomolgus monkeys; assay: Single SC injection in cynomolgus monkeys, serum Ca; format: in vivo, cynomolgus monkey; conditions: SC 10 nmol/kg
In short: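 Normal cynomolgus monkeys receive SC injections in two experiments, with serum Ca followed after injection. In experiment 1, animals get vehicle or test peptide at 0.25, 0.5 or 1.0 nmol/kg, three animals per dose.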

[4] = tested on: TPTX rats; assay: Single IV injection in TPTX rats, serum Ca and Pi; format: in vivo, rat; conditions: for time for sPi to return to vehicle-control levels: single IV 24.3 nmol/kg; for sCa response versus sham-control level: single IV 24.3 nmol/kg (highest dose); for duration of modest, transient sCa increase and sPi decrease: single IV, dose 80-fold higher than that used for LA-PTH
[5] = human, in vivo; cited from earlier work
[6] = tested on: HP patients; conditions: cited from earlier work
[7] = tested on: TPTX rats; format: in vivo, rat; conditions: once daily SC 9 nmol/kg
[8] = rat, in vivo, iv
[9] = HP patients, single SC injection

Compound | serum calcium or phosphorus [1] | half-life [2] | efficacy for elevating sCa compared with PTH(1–84) ([3]; n = 3) | time for sPi to return to vehicle-control levels [4] | sCa response versus sham-control level [4] | duration of modest, transient sCa increase and sPi decrease [4] | true serum half-life in the blood [5] | time for sCa to return to vehicle-control levels [3] | peak sCa level ([3]; n = 2) | time for mean serum Ca to return to pre-dose, hypocalcemic levels [6, 9] | time of peak sCa levels post-administration [6, 9] | serum half-life times ([6]; human, in vivo, sc) | subjects with hypercalcemia at peak times ([6]; human, in vivo, sc) | lumbar and femur BMD [7] | sCa versus vehicle-injected TPTX rats [7] | sPi versus vehicle-injected TPTX rats [7] | trabecular number at the distal femur [7] | serum half-life t1/2 [8]
CC[C@H](C)[C@H](NC(=O)[C@H](CCC(=O)O)NC(=O)[C@H](CO)NC(=O)[C@@H](NC(=O)[C@@H](N)CO)C(C)C)C(=O)N[C@@H](CCC(N)=O)C(=O)N[C@@H](CC(C)C)C(=O)N[C@@H](CCSC)C(=O)N[C@@H](Cc1c[nH]cn1)C(=O)N[C@@H](CC(N)=O)C(=O)N[C@@H](CC(C)C)C(=O)NCC(=O)N[C@@H](CCCCN)C(=O)N[C@@H](Cc1c[nH]cn1)C(=O)N[C@@H](CC(C)C)C(=O)N[C@@H](CC(N)=O)C(=O)N[C@@H](CO)C(=O)N[C@@H](CCSC)C(=O)N[C@@H](CCC(=O)O)C(=O)N[C@@H](CCCNC(=N)N)C(=O)N[C@H](C(=O)N[C@@H](CCC(=O)O)C(=O)N[C@@H](Cc1c[nH]c2ccccc12)C(=O)N[C@@H](CC(C)C)C(=O)N[C@@H](CCCNC(=N)N)C(=O)N[C@@H](CCCCN)C(=O)N[C@@H](CCCCN)C(=O)N[C@@H](CC(C)C)C(=O)N[C@@H](CCC(N)=O)C(=O)N[C@@H](CC(=O)O)C(=O)N[C@H](C(=O)N[C@@H](Cc1c[nH]cn1)C(=O)N[C@@H](CC(N)=O)C(=O)N[C@@H](Cc1ccccc1)C(=O)O)C(C)C)C(C)C [PTH(1–34)] | little or no change | 7.8 min | even less effective | ≤ 10 h | failed to attain the sCa levels seen in the sham-control animals | < 6 h | – | – | – | – | – | – | – | – | – | – | – | –
PTH(1–84): human parathyroid hormone, produced recombinantly | – | – | – | ≤ 10 h | failed to attain the sCa levels seen in the sham-control animals | < 6 h | five minutes or less | ≤ 24 h | ~ 11.4 mg/dL | ≤ 24 h | ~7 h | two to three hours | 71% | significantly increased | no persistent increase | only marginal reductions | significantly increased | 5.4 min
